One data set has as its target T1, Streptokinase (Streptococcus pyogenes, UniProt P96471).
T1 sequence (P96471 whole entry): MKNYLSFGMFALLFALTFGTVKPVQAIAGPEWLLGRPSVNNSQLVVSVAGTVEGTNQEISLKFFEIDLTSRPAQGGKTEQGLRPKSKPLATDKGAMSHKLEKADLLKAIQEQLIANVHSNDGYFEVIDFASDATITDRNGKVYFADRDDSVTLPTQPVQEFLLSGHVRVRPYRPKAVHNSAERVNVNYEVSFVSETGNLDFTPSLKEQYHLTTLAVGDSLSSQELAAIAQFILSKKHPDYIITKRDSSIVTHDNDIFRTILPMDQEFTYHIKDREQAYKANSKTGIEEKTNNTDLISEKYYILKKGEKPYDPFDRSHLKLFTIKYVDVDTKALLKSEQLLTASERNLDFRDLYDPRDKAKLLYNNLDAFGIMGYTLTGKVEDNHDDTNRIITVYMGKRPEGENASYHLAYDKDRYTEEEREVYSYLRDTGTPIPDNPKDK
Description: Inhibition of Streptococcus pyogenes UMAA2616 streptokinase assessed as plasmin activity in human plasma after 24 hrs by colorimetric analysis. Put shortly: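 GAS culture grown 24 h with test compound (5 μM for ratio data); culture supernatant mixed with human plasma and resulting plasmin activity read as turnover of plasmin-specific chromogenic substrate at A405. Reported as SK activity relative to DMSO-treated control culture; IC50 taken as concentration giving 50% of maximal inhibition of SK expression; ± standard deviation.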

The test system of a further data set is Streptococcus pyogenes. Put plainly: Growth inhibition of Streptococcus pyogenes UMAA2616 at 50 uM after 24 hrs relative to control. It counts as organism-based.
The target of data set [1] is T2, Streptokinase (Streptococcus pyogenes) (UniProt P96471).
T2 sequence (whole entry): T1 sequence (P96471 whole entry)
Put plainly: Inhibition of Streptococcus pyogenes UMAA2616 streptokinase assessed as plasmin activity in human plasma at 5 uM after 24 hrs by colorimetric analysis relative to control. Put shortly:
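GAS cultures incubated 24 hours with 5 μM compound. Culture supernatant was mixed with human plasma, and the resulting plasmin activity was followed by turnover of a plasmin-specific chromogenic substrate, read as absorbance at 405 nm. Value is the activity of the treated culture divided by that of a DMSO-treated control culture, ± standard deviation.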

The text below walks through data of ChEMBL document CHEMBL3124834, “Development of tag-free photoprobes for studies aimed at identifying the target of novel Group A Streptococcus antivirulence agents” (Bioorg Med Chem Lett, 2014).

In the case of `C#CCOCCSc1nc2c(c(=O)n1CC=C)C(C)(C)Cc1ccc(N=[N+]=[N-])cc1-2`, the IC50 on Streptokinase stood at 190 nM. Also, the T/C stood at 0.98 in the data set on Streptococcus pyogenes and 0.3 in data set [1].
`C#CCSc1nc2c(c(=O)n1CC=C)C(C)(C)Cc1cc(OCCC3(C)N=N3)ccc1-2`: the T/C with Streptococcus pyogenes was found to be 0.96; in data set [1] it was 1.07.
As to `C#CCOc1ccc2c(c1)CC(C)(C)c1c-2nc(SCCC2(C)N=N2)n(CC=C)c1=O`, the T/C in the data set on Streptococcus pyogenes is 1.02; in data set [1], 0.89.
Take `C#CCSc1nc2c(c(=O)n1CC=C)C(C)(C)Cc1cc(C(=O)c3ccccc3)ccc1-2`: the T/C with Streptococcus pyogenes stood at 1.09; in data set [1], 0.77.
Turning to `C#CCOCCSc1nc2c(c(=O)n1CC=C)C(C)(C)Cc1cc(C(=O)c3ccccc3)ccc1-2`, the IC50 at Streptokinase is 3800 nM. Further, the T/C in the data set with Streptococcus pyogenes is 0.94; in data set [1] it was 0.51.
Take `C#CCOCCSc1nc2c(c(=O)n1CC=C)C(C)(C)Cc1cc(OCCC3(C)N=N3)ccc1-2`: the IC50 at Streptokinase was determined as 330 nM. Also, the T/C is 1.07 in the data set on Streptococcus pyogenes and 0.49 in data set [1].
As for `C=CCn1c(SCC)nc2c(c1=O)C(C)(C)Cc1ccc(OC)cc1-2`, the IC50 at Streptokinase was 1300 nM. For the same compound, the T/C amounted to 0.73 in the data set with Streptococcus pyogenes and 0.1 in data set [1].
For the compound `C#CCOCCOc1ccc2c(c1)CC(C)(C)c1c-2nc(SCCC2(C)N=N2)n(CC=C)c1=O`, the T/C stood at 1.01 with Streptococcus pyogenes and 0.71 in data set [1].

Usually IC50 stands for the concentration that gives 50% inhibition.
